Experimental data taken from PubChem BioAssay AID804 (SRMLSC, 2007).
Among all 140,000 compounds or so, about 710 (0.51%) were called active.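 Rule for the calls: active = inhibition above a set limit, 3 SD over the mean compound inhibition (cut at about 44% in these data); inactive = the rest.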 The entries come from a sample that favours actives as a whole.

Experiment: BB579 yeast growth reduction, restrictive medium – S. cerevisiae, yeast lifespan-shortening project, primary screen (AID 804)
Conditions: OD615, 48 h, at 10 µM, active compounds read high
Outline: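 controls = amphotericin B 10 µg/mL, positive | assay system = DeaD yeast strain BB579 | schedule = 48 h compound exposure at 30 °C after 4 h preincubation | detection = OD615 turbidity measurement | medium = restrictive CSMM-D medium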

inhibition, active:
COc1cccc(/C=N/Nc2ncc(C(F)(F)F)cc2Cl)c1O 64.1%, O=C1C=C(c2ccc(Cl)cc2)C(=O)N1Nc1ccccc1 98.1%, COc1ccc(/C=C/C(=O)c2cc(Br)ccc(=O)c2O)cc1 96%, O=C1c2ccccc2NC(c2ccc(-c3cccc(Cl)c3)o2)N1O (stereo unspecified) 64.1%, COC(=O)Cn1c2ccc(C)cc2c2nc(C)sc21 43.6%, COc1ccc2nc(/N=C(\N)NC(=O)Nc3ccccc3)nc(C)c2c1 68.3%, COc1ccc(CN2CN(C(C)C)CSC2=S)cc1 68.5%, CCc1ccc2c(c1)C1(NN=C(c3ccccc3)S1)C(=O)N2 (stereo unspecified) 94.7%, Cn1c(=O)c(C(=O)Nc2ncccn2)c(O)c2ccccc21 68.5%, CC(Sc1cccc[n+]1[O-])C(=O)Nc1cccc(S(=O)(=O)N2CCOCC2)c1 (stereo unspecified) 95.2%

inhibition, inactive:
Cc1cccc(NC(=S)N(CCN(C)C)C(C)c2ccco2)c1 (stereo unspecified) -21.1%, Cc1ccc(C(=O)NCC2CCCO2)o1 (stereo unspecified) -26.6%, N#C/C(=C\c1ccccc1C(F)(F)F)C(=O)Nc1ccccc1F 4.84%, CCCCOc1ccc(C(=O)NCC(=O)OCC(=O)N2CCN(S(=O)(=O)c3ccc(C)cc3C)CC2)cc1 -38.7%, Nc1nc(SCC(=O)NN(c2ccccc2)c2ccccc2)n[nH]1 -6.56%, CCN1CCN(C(c2cccnc2)c2cc(Cl)c3cccnc3c2O)CC1 (stereo unspecified) 6.22%, Cc1c(Cl)cccc1NC(=O)Nc1ccc(C(=O)N2CCCC2)cc1 -7.32%, COc1ccccc1CN(C)C(=O)C1(c2ccc(Cl)cc2)CC1 -2.98%, COc1ccc(-n2nnnc2-c2nc3ccccc3s2)cc1 -33.6%, Cc1cccc(OP(=O)(Nc2c(C)n(C)n(-c3ccccc3)c2=O)Oc2cccc(C)c2)c1 -0.66%, O=C(c1cccc(C(=O)N2CCN(c3ccc(F)cc3)CC2)c1)N1CCN(c2ccc(F)cc2)CC1 -61.4%, Nc1c(C(=O)NCc2ccccc2)nnn1Cc1cccc(Cl)c1 -3.98%, Cc1cc2cc(CNC(=O)c3cccs3)ccc2[nH]1 -4.49%, COc1ccc(NC(=O)Nc2ccc3nc(C)c(C)nc3c2)cc1 -50.2%, COC(=O)C1=C(C)N(C)C(=S)NC1c1ccccc1 (stereo unspecified) 8.95%, O=C(COC(=O)c1cc(-c2cccs2)nn1-c1ccccc1)Nc1cc([N+](=O)[O-])ccc1Cl -30.3%, O=C1NC(c2ccccc2)=NC1(Nc1ccccn1)C(F)(F)F (stereo unspecified) -3.11%, CCOC(=O)c1cnc(-n2nc(C)cc2C)nc1-n1nc(C)cc1C -33.3%, COc1ccc([C@H]2[C@H](C(C)=O)N3N=Cc4ccccc4C3C23C(=O)OC(C)(C)OC3=O)cc1 (stereo partly specified) -14.6%, CCCc1cc(-c2nc(-c3ccc(C)cc3)cs2)ccn1 6.88%, O=C(COC(=O)CSc1nnc(-c2ccc(Cl)cc2)o1)Nc1cc(Cl)cc(Cl)c1 -26.3%, CC(=O)c1c(N2CCN(c3ccc(F)cc3)CC2)nc(=S)n(-c2ccccc2)c1C -54.2%, COc1ccc(-c2[nH]ncc2/C=N/NC(=O)c2cc(Br)ccc2O)c(OC)c1 -15.9%, COCCn1c(SCC(=O)Nc2ccc3c(c2)CCC3)nc2ccccc2c1=O -36.9%, CCOC(=O)NN1C(=O)c2ccccc2NC1c1cccc(O)c1 (stereo unspecified) 9.36%, CCOc1ccc(/C=N/NC(=O)C(C)Sc2ccccn2)cc1OCC (stereo unspecified) -33.6%, CCOC(=O)c1ccccc1C(=O)N1CCOCCOCCOCC1 -13.3%, C=C1c2cc(CC)ccc2NC(=O)N1c1ccc(C)cc1 23.4%, CC1=C[C@H]2Cc3cc(C)cc(C)c3S(=O)(=O)[C@@H]2C=C1 -12.4%, COc1ccc(CCNC(=O)c2ccco2)cc1 -10.2%, Cc1c(Cl)c([N+](=O)[O-])nn1CCCC(=O)Nc1cc(Cl)ccc1Cl 2.39%, CCC(=O)Nc1c(S(=O)(=O)c2ccccc2)c2nc3ccccc3nc2n1Cc1ccccc1 -16.3%, CC(C)n1c(O)c(N=Nc2ccccn2)c2ccccc21 -16.1%, C/C(CC(=O)Nc1ccc(Cl)cc1)=N\NC(=O)C(=O)NCCO -6.42%, CN1c2ccccc2-c2nc3ccccc3n2C1c1ccco1 (stereo unspecified) -46.1%, COc1ccc(C(=O)/C=C/c2ccc(OC3CSC3)cc2)cc1 -16.1%, COc1cc(/C=C(/NC(=O)c2ccc(Cl)cc2Cl)C(=O)O)cc(OC)c1OC -17.4%, COC(=O)C(NC(=O)c1ccc(OC)cc1)(Nc1ncc(S(=O)(=O)c2ccc([N+](=O)[O-])cc2)s1)C(F)(F)F (stereo unspecified) -39.1%, CN(Cc1ccccc1)C(=O)COC(=O)c1ccccc1Nc1ccccc1 -8.71%, CCN(CC)CCn1c2ccc(Cl)cc2c2nc(C)sc21 -1.41%, O=C1OC(OC(=O)c2ccccc2Br)C(N2CCOCC2)=C1Cl (stereo unspecified) -32.6%, CCOC(=O)N1CCN(C(=O)c2cc3c(ccc4ccccc43)oc2=O)CC1 4.59%, CCOC(=O)c1cc2c(nc1NC(=S)Nc1ccccc1)CC(C)(CC)OC2 (stereo unspecified) 0.93%, CCOC(=O)C1CCN(C(=O)/C=C/c2cc(OC)c(OC)c(OC)c2)CC1 -12.6%, Cc1cc2oc(=O)cc(CN3CCN(S(=O)(=O)c4cccs4)CC3)c2cc1C(C)C -20.6%, O=C(Cc1c[nH]c2ccccc12)N/N=C/c1cccc(F)c1 -39.1%, O=C(CSc1ncn[nH]1)Nc1nsc(-c2ccccc2)n1 4.99%, Oc1ccc(Br)cc1C=Nc1ccc2[nH]ncc2c1 -67.6%, CCOC(=O)c1cnc(-c2ccccc2)nc1Oc1ccc(C)cc1 -3.41%, O=c1[nH]cnc2c1c(-c1ccccc1)cn2-c1ccc(F)cc1 -19.6%, Cn1c(CNC(=O)c2ccccc2F)nnc1SCc1ccc(F)cc1 6.65%, CCc1c(C)sc(NC(=O)/C=C/c2ccc3c(c2)OCO3)c1C(=O)OC -27.2%, COC(=O)Cc1ccc(NC(=S)NCc2ccc(Cl)cc2)cc1 -19.1%, Cn1c(SCC(=O)Nc2cccc(O)c2)nnc1-c1ccc(S(=O)(=O)N2CCOCC2)cc1 2.85%, CC(C)(C)C1C/C(=C/c2ccco2)C(=O)/C(=C/c2ccco2)C1 (stereo unspecified) -19.6%, CCc1ccc2c(c1)C(c1ccc([N+](=O)[O-])cc1)=NNC(c1ccccc1)=N2 -23.5%, O=C(Nc1cccc(F)c1)c1coc(=O)c(Br)c1 -16.6%, COc1cc(/C=C/C(=O)OCC(=O)Nc2cccc(Oc3ccccc3)c2)ccc1O -29.9%, Cc1nc(N2CCCC2C(=O)O)c2oc3ccccc3c2n1 (stereo unspecified) -21.7%, NS(=O)(=O)c1ccc(N=Cc2ccc(Br)s2)cc1 -15%, CC(C)(C)c1ccc(/C=C/C(=O)Nc2ncccn2)cc1 -6.47%, Cc1ccc(N2C(=O)C(NC(=O)c3c(F)cccc3F)(C(F)(F)F)C3=C2CC(C)(C)CC3=O)cc1 (stereo unspecified) -1.52%, O=C(Nc1ccc2ccccc2c1)/C(=C\c1ccc2c(c1)OCO2)NC(=O)c1ccco1 6.72%, O=c1[nH]n(-c2cccc(Cl)c2)c2ncccc12 -63.7%, O=C(Cc1ccc(Cl)c(Cl)c1)Nc1ccc(SC(F)F)cc1 -39.5%, CCn1c(C(C)NC(=O)c2ccc(C)cc2)n[nH]c1=S (stereo unspecified) -50.9%, CC(C)(C)C1CCC(=NNC(=O)c2cc(-c3ccccc3)n[nH]2)CC1 (stereo unspecified) -16.9%, O=C(C1CCCO1)N1CCN(C(=S)Nc2cccc(Cl)c2)CC1 (stereo unspecified) -3.25%, COc1ccc(Br)cc1/C=N/n1c(C)nnc1C -33.3%, COc1cc(NC(=O)c2ccccc2NS(=O)(=O)c2ccc(Cl)s2)cc(OC)c1 -5.4%, O=C(Nc1ccccc1)OCc1cc(-c2ccc(Cl)cc2)on1 -39.2%
